From ChEMBL document CHEMBL3862007, “Synthesis and antimicrobial activity of small cationic amphipathic aminobenzamide marine natural product mimics and evaluation of relevance against clinical isolates including ESBL-CARBA producing multi-resistant bacteria” (Bioorg Med Chem, 2016)

Tests used:
Pseudomonas aeruginosa [1] = experiment: Antibacterial activity against Pseudomonas aeruginosa clinical isolate after 24 hrs by microdilution method; format: functional
Escherichia coli [2] = experiment: Antibacterial activity against Escherichia coli clinical isolate after 24 hrs by microdilution method; format: functional
Staphylococcus aureus [3] = experiment: Antibacterial activity against Staphylococcus aureus clinical isolate after 24 hrs by microdilution method; format: functional
Bacillus subtilis [4] = experiment: Antibacterial activity against Bacillus subtilis 168 ATCC 23857 after 48 hrs by microdilution method; format: functional; details: subsp. subtilis str. 168 ATCC 23857, 48 h
[5] = test system: Corynebacterium glutamicum; experiment: Antibacterial activity against Corynebacterium glutamicum ATCC 13032 after 48 hrs by microdilution method; format: functional; details: ATCC 13032, 48 h
Staphylococcus aureus [6] = experiment: Antibacterial activity against Staphylococcus aureus ATCC 9144 after 48 hrs by microdilution method; format: functional; details: ATCC 9144, 48 h
Pseudomonas aeruginosa [7] = experiment: Antibacterial activity against Pseudomonas aeruginosa PAO1 DSM 19880 (ATCC 15692) after 48 hrs by microdilution method; format: functional
[8] = Hemolytic activity in human RBC after 1 hr; format: ADME, cell-based; details: Erythrocyte
[9] = Selectivity index, ratio of hemolytic EC50 for human RBC to MIC for Staphylococcus aureus ATCC 9144
Escherichia coli [10] = experiment: Antibacterial activity against Escherichia coli ATCC 25922 after 48 hrs by microdilution method; format: functional; details: ATCC 25922, 48 h
Klebsiella pneumoniae = experiment: Antibacterial activity against Klebsiella pneumoniae clinical isolate after 24 hrs by microdilution method; format: functional
[11] = Antibacterial activity against methicillin-resistant Staphylococcus epidermidis RP62A CCUG 31568 (ATCC 35984) after 48 hrs by microdilution method; format: functional
Procedure, shortened: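 Broth microdilution MIC against the reference-strain panel. Compounds were supplied as HCl salts for aqueous solubility in the test medium. Precipitation in the test buffer is flagged at higher concentrations.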

Enterococcus sp. = experiment: Antibacterial activity against Enterococcus sp. clinical isolate after 24 hrs by microdilution method; format: functional
Bacillus subtilis [12] = experiment: Membranolytic activity in Bacillus subtilis 168 ATCC 23857 carrying pCSS962 plasmid measured every second for 30 secs by luciferase reporter assay; format: functional; details: subsp. subtilis str. 168 ATCC 23857
Procedure, shortened: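 B. subtilis 168 carrying pCSS962 (luciferase-expressing) was added as a suspension already containing D-luciferin, with luminescence read in real time up to 120 s. Water served as the untreated control. Chlorhexidine was added to all samples at 30 s as a membranolytic control. Fold induction is the peak sample luminescence over the water-control maximum after chlorhexidine, from two independent experiments.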

Structure (SMILES) | MIC (Pseudomonas aeruginosa [1]) | MIC (Escherichia coli [2]) | MIC (Staphylococcus aureus [3]) | MIC (Bacillus subtilis [4]) | MIC [5] | MIC (Staphylococcus aureus [6]) | MIC (Pseudomonas aeruginosa [7]) | EC50 [8] | Selectivity Index [9] | MIC (Escherichia coli [10]) | MIC (Klebsiella pneumoniae) | MIC [11] | MIC (Enterococcus sp.) | Activity (Bacillus subtilis [12])
CC(C)(C)c1cc(C(=O)Nc2cc3ccccc3cc2C(=O)NCCN)cc(C(C)(C)C)c1.Cl | > 64 µg/mL | 8 µg/mL | 2 µg/mL | 4 µg/mL | 2 µg/mL | 2 µg/mL | > 128 µg/mL | 23 µg/mL | 11.5 | 8 µg/mL | 64 µg/mL | 8 µg/mL | 2 µg/mL | 
CC(C)(C)c1cc(NC(=O)c2ccc(C(=O)NCCCNC(=N)N)cc2)cc(C(C)(C)C)c1.Cl | 8 µg/mL | 8 µg/mL | 4 µg/mL | 4 µg/mL | 2 µg/mL | 4 µg/mL | 8 µg/mL | 42 µg/mL | 10.5 | 8 µg/mL | 16 µg/mL | 8 µg/mL | 8 µg/mL | 
CC(C)(C)c1cc(C(=O)Nc2cccc(C(=O)NCCCNC(=N)N)c2)cc(C(C)(C)C)c1.Cl |  |  |  | 4 µg/mL | 4 µg/mL | 4 µg/mL | 16 µg/mL | 59 µg/mL | 14.8 | 8 µg/mL |  | 8 µg/mL |  | Dose-dependent effect
CC(C)(C)c1cc(C(=O)Nc2ccc(C(=O)NCCCN)cc2)cc(C(C)(C)C)c1.Cl |  |  |  | 4 µg/mL | 4 µg/mL | 8 µg/mL | 32 µg/mL | 31 µg/mL | 3.9 | 8 µg/mL |  | 8 µg/mL |  | 
CN(C(=O)c1cc(C(C)(C)C)cc(C(C)(C)C)c1)c1ccc(C(=O)NCCCN)cc1.Cl |  |  |  | 128 µg/mL | 64 µg/mL | > 128 µg/mL | > 128 µg/mL | 172 µg/mL | < 1.3 | > 128 µg/mL |  | > 128 µg/mL |  | 
CC(C)(C)c1cc(C(=O)Nc2ccccc2C(=O)NCCN)cc(C(C)(C)C)c1.Cl | > 64 µg/mL | 16 µg/mL | 8 µg/mL | 4 µg/mL | 4 µg/mL | 8 µg/mL | 64 µg/mL | 29 µg/mL | 3.6 | 16 µg/mL | 32 µg/mL | 8 µg/mL | 8 µg/mL | 
CC(C)(C)c1cc(C(=O)Nc2ccc(C(=O)NCCCNC(=N)N)cc2)cc(C(C)(C)C)c1.Cl |  |  |  | 4 µg/mL | 2 µg/mL | 4 µg/mL | 16 µg/mL | 62 µg/mL | 15.5 | 8 µg/mL |  | 4 µg/mL |  | 
CC(C)(C)c1cc(C(=O)Nc2ccccc2C(=O)NCCCN)cc(C(C)(C)C)c1.Cl |  |  |  | 4 µg/mL | 4 µg/mL | 8 µg/mL | 32 µg/mL | 23 µg/mL | 2.9 | 16 µg/mL |  | 8 µg/mL |  | Dose-dependent effect
CN(C(=O)c1cc(C(C)(C)C)cc(C(C)(C)C)c1)c1ccc(C(=O)NCCNC(=N)N)cc1.Cl |  |  |  | 16 µg/mL | 4 µg/mL | 16 µg/mL | 128 µg/mL | 243 µg/mL | 15.2 | 128 µg/mL |  | 16 µg/mL |  | 
CN(C(=O)c1cc(C(C)(C)C)cc(C(C)(C)C)c1)c1ccc(C(=O)NCCN)cc1 |  |  |  |  |  |  |  |  | 0.3 |  |  |  |  | 
CN(C)CCOC(=O)c1ccc(NC(=O)c2cc(C(C)(C)C)cc(C(C)(C)C)c2)cc1.Cl |  |  |  | 4 µg/mL | 4 µg/mL | 8 µg/mL | > 128 µg/mL | 28 µg/mL | 3.5 | > 128 µg/mL |  | 8 µg/mL |  | 
CC(C)(C)c1cc(C(=O)Nc2cccc(C(=O)NCCN)c2)cc(C(C)(C)C)c1.Cl |  |  |  | 8 µg/mL | 8 µg/mL | 16 µg/mL | 16 µg/mL | 39 µg/mL | 2.4 | 16 µg/mL |  | 8 µg/mL |  | 
CN(C)CCNC(=O)c1ccc(NC(=O)c2cc(C(C)(C)C)cc(C(C)(C)C)c2)cc1.Cl |  |  |  | 8 µg/mL | 4 µg/mL | 16 µg/mL | > 128 µg/mL | > 16 µg/mL | > 1 | 32 µg/mL |  | 8 µg/mL |  | 
CC(C)(C)c1cc(C(=O)Nc2ccc(C(=O)NCCN)cc2)cc(C(C)(C)C)c1.Cl | 16 µg/mL | 8 µg/mL | 8 µg/mL | 4 µg/mL | 4 µg/mL | 8 µg/mL | 16 µg/mL | 28 µg/mL | 3.5 | 8 µg/mL | 16 µg/mL | 8 µg/mL | 16 µg/mL | 
CC(C)(C)c1cc(NC(=O)c2ccc(C(=O)NCCCN)cc2)cc(C(C)(C)C)c1.Cl |  |  |  | 8 µg/mL | 4 µg/mL | 8 µg/mL | 16 µg/mL | 28 µg/mL | 3.5 | 8 µg/mL |  | 8 µg/mL |  | 
CC(C)(C)c1cc(NC(=O)c2ccc(C(=O)NCCNC(=N)N)cc2)cc(C(C)(C)C)c1.Cl | 8 µg/mL | 8 µg/mL | 4 µg/mL | 4 µg/mL | 2 µg/mL | 4 µg/mL | 16 µg/mL | 44 µg/mL | 11 | 8 µg/mL | 16 µg/mL | 4 µg/mL | 8 µg/mL | 
CC(C)(C)c1cc(C(=O)Nc2ccccc2C(=O)NCCCNC(=N)N)cc(C(C)(C)C)c1.Cl |  |  |  | 2 µg/mL | 1 µg/mL | 4 µg/mL | 32 µg/mL | 39 µg/mL | 9.8 | 8 µg/mL |  | 2 µg/mL |  | 
CC(C)(C)c1cc(C(=O)Nc2cccc(C(=O)NCCCN)c2)cc(C(C)(C)C)c1.Cl |  |  |  | 8 µg/mL | 4 µg/mL | 8 µg/mL | 16 µg/mL | 32 µg/mL | 4 | 16 µg/mL |  | 8 µg/mL |  | 
CC(C)(C)c1cc(C(=O)Nc2cc3ccccc3cc2C(=O)NCCNC(=N)N)cc(C(C)(C)C)c1.Cl | > 64 µg/mL | 16 µg/mL | 4 µg/mL | 1 µg/mL | 1 µg/mL | 2 µg/mL | 64 µg/mL | > 16 µg/mL | > 8 | 16 µg/mL | 32 µg/mL | 2 µg/mL | 8 µg/mL | 
CC(C)(C)c1cc(NC(=O)c2ccc(C(=O)NCCN)cc2)cc(C(C)(C)C)c1.Cl |  |  |  | 4 µg/mL | 8 µg/mL | 8 µg/mL | 16 µg/mL | 21 µg/mL | 2.6 | 8 µg/mL |  | 8 µg/mL |  | 
